Experimental data pooled from the literature.
Compare with care: the assays were run in different laboratories.
ABL1 Q252H phosphorylated: Tyrosine-protein kinase ABL1, phosphorylated (ABL1, Homo sapiens, UniProt P00519, Q252H)
ABL1 non-phosphorylated: Tyrosine-protein kinase ABL1, non-phosphorylated (ABL1, Homo sapiens, UniProt P00519)
ABL1 Y253F: Tyrosine-protein kinase ABL1 (ABL1, Homo sapiens, UniProt P00519, Y253F)
ABL1: Tyrosine-protein kinase ABL1 (ABL1, Homo sapiens, UniProt P00519)
ABL1 M351T: Tyrosine-protein kinase ABL1 (ABL1, Homo sapiens, UniProt P00519, M351T)

SMILES	target	effect on	mode	technique	tested at	measurement	result
CC#CC(=O)N1CCC[C@H]1c1nc(-c2ccc(C(=O)Nc3ccccn3)cc2)c2c(N)nccn12	ABL1 Q252H phosphorylated	enzyme activity	inhibitor	–	1 µM	inhibition	39%
CN1CCN(C(=O)c2ccc(NC(=O)Nc3ccc(N(C)c4ccnc(Nc5ccc(CS(C)(=O)=O)cc5)n4)cc3)cc2)CC1	ABL1 non-phosphorylated	binding	–	competition with immobilised ligand	1 µM	remaining binding	9%
C=CC(=O)N1CCC([C@@H]2CCNc3c(C(N)=O)c(-c4ccc(Oc5ccccc5)cc4)nn32)CC1	Tyrosine-protein kinase ABL1, phosphorylated (ABL1, Homo sapiens, UniProt P00519, F317I)	enzyme activity	inhibitor	–	1 µM	inhibition	27%
C[C@H]1CC[C@H](n2c3cnccc3c3cnc(Nc4ccc5c(n4)CCN(C(=O)CO)C5)nc32)CC1	ABL1 Y253F	cell-free assay	–	–	1 µM	remaining signal	100%
CCCCC(=O)Nc1ccc(-c2ccc3ncn(CCC)c(=O)c3c2)cn1	ABL1 Q252H phosphorylated	binding	–	competition with immobilised ligand	0.5 µM	remaining binding	99%
Cc1nc(Nc2ncc(C(=O)Nc3c(C)cccc3Cl)s2)cc(N2CCCCC2)n1	ABL1	enzyme activity	inhibitor	–	1 nM	inhibition	65%
COc1ccc2[nH]c3c4[nH]c5ccc(OC)cc5c4c4c(c3c2c1)C(=O)NC4=O	ABL1 M351T	binding	–	–	1 µM	remaining binding	68%
C1=C/COCc2cc(ccc2OCCN2CCCC2)Nc2nccc(n2)-c2cccc(c2)COC/1	Tyrosine-protein kinase ABL1 (ABL1, Homo sapiens, UniProt P00519, Q252H)	binding	–	–	0.1 µM	remaining binding	15%
Cc1nc(Nc2ncc(C(=O)Nc3c(C)cccc3Cl)s2)cc(N2CC[C@@H](N)C2)n1	ABL1	enzyme activity	inhibitor	–	1 nM	inhibition	93%
COc1ccc2oc(-c3ccc4nc(N)oc4c3)c/c(=N\c3ccccc3NC(=O)CCN)c2c1	ABL1 M351T	cell-free assay	–	–	1 µM	remaining signal	100%
Cc1nc(Nc2ncc(C(=O)Nc3c(C)cccc3Cl)s2)cc(N2CC[C@H](O)C2)n1	ABL1	enzyme activity	inhibitor	–	1 nM	inhibition	86%
CO[C@@H]1[C@H](N(C)C(=O)c2ccccc2)C[C@H]2O[C@]1(C)n1c3ccccc3c3c4c(c5c6ccccc6n2c5c31)C(=O)NC4	Tyrosine-protein kinase ABL1, phosphorylated (ABL1, Homo sapiens, UniProt P00519)	enzyme activity	inhibitor	–	1 µM	inhibition	31%
[2H]c1cc(C)c(NC(=O)c2cnc(Nc3cc(N4CC[C@@H](N)C4)nc(C)n3)s2)c(Cl)c1	ABL1	enzyme activity	inhibitor	–	1 nM	inhibition	86%
N#Cc1ccc(NC(=O)Nc2ccccc2)cc1	ABL1 non-phosphorylated	cell-free assay	–	competition with immobilised ligand	25 µM	remaining binding	83%
[2H]c1cc(C)c(NC(=O)c2cnc(Nc3cc(N4CCCCC4)nc(C)n3)s2)c(Cl)c1	ABL1	enzyme activity	inhibitor	–	1 nM	inhibition	96%
Cc1ccc(NC(=O)c2ccnc(C(F)(F)F)c2)cc1-c1cc(OCCO)nc(N2CCOCC2)c1	ABL1 Y253F	binding	–	–	1 µM	remaining binding	100%
